# Published values pooled from the literature.
# Compare with care: the assays were run in different laboratories.
# Target: SRSF protein kinase 2 (SRPK2, Homo sapiens, UniProt P78362)
Structure (SMILES),assay,setting,measurement,value
CCC(=N\O)/C(C)=C/c1ccc(F)cc1,"cell-free assay, competition with immobilised ligand",1 µM,remaining binding,75%
CCN(CC)CCNC(=O)c1c(C)[nH]c(/C=C2\C(=O)Nc3ccc(F)cc32)c1C,"enzyme activity, inhibitor",10 µM,inhibition,37%
CC(C)(C)c1nc2c(s1)c1nc(N)ncc1c1ccc(NS(=O)(=O)c3c(F)cccc3F)c(F)c12,"enzyme activity, inhibitor, radiometric",1 µM,remaining activity,108%
Cn1c2c(c3ccc(Cl)c(Cl)c31)C(C#N)C1(CCNCC1)NC2=O (racemic),"thermal stability, DSF",10 µM,ΔTm,2.4 °C
CNC(=O)c1cc(Oc2ccc(NC(=O)Nc3ccc(Cl)c(C(F)(F)F)c3)cc2)ccn1,"enzyme activity, inhibitor",10 µM,inhibition,12%
COc1cc2ncnc(Nc3ccc(Oc4ccccc4)cc3C)c2cc1OC,"enzyme activity, inhibitor",1 µM,inhibition,0%
CC1(C)NC(=O)c2[nH]c3c(Cl)c(Cl)ccc3c2C1C#N (stereo not shown),"thermal stability, DSF",10 µM,ΔTm,0.4 °C
C[C@@H](c1cccc(C#N)c1)n1cc(Cl)cc(C(N)=O)c1=N,"cell-free assay, competition with immobilised ligand",1 µM,remaining binding,100%
Cc1ccc(C(=O)Nc2ccc(CN3CCN(C)CC3)c(C(F)(F)F)c2)cc1C#Cc1cnc2cccnn12,"enzyme activity, inhibitor",23.5 nM,remaining activity,94%
Nc1ncnc2occ(-c3ccc(NC(=O)Nc4cc(C(F)(F)F)ccc4F)cc3)c12,"cell-free assay, inhibitor",20 µM,remaining signal,100%
C#Cc1cccc(Nc2ncnc3cc(OCCOC)c(OCCOC)cc23)c1,cell-free assay,0.5 µM,remaining signal,101%
CCCS(=O)(=O)Nc1ccc(F)c(C(=O)c2c[nH]c3ncc(-c4ccc(Cl)cc4)cc23)c1F,"enzyme activity, inhibitor",1 µM,inhibition,< 10%
CCN1CCC2(CC1)NC(=O)c1c(c3ccc(Cl)c(Cl)c3n1C)C2C#N (racemic),"thermal stability, DSF",10 µM,ΔTm,0.5 °C
N#CCCc1ccc2c(c1)-c1[nH]c3ccc([N+](=O)[O-])cc3c1CC(=O)N2,cell-free assay,0.5 µM,remaining signal,109%
COc1cccc(CNC(=O)c2nc3scc(COCc4ccc(C(=O)O)cc4)c3c(=O)[nH]2)c1,"cell-free assay, competition with immobilised ligand",1 µM,remaining binding,100%
Cc1ccc(Nc2nccc(N(C)c3ccc4c(C)n(C)nc4c3)n2)cc1S(N)(=O)=O,"enzyme activity, inhibitor",10 µM,inhibition,4%
COc1cc(Cl)c(C(=O)N[C@@H](CN[C@H]2CC[C@@H](N)CC2)Cc2ccc(C#N)cc2)cc1-c1ccc(CN[C@H](C)c2ccc(C)cc2)o1,"enzyme activity, inhibitor",1 µM,remaining activity,98%
Cn1c2c(Cl)c(Cl)ccc2c2cc(N)[nH]c(=O)c21,"thermal stability, DSF",10 µM,ΔTm,0.1 °C
CN([C@@H]1CCc2c(CC(=O)O)c3ccccc3n2C1)S(=O)(=O)c1ccc(F)cc1,"cell-free assay, competition with immobilised ligand",1 µM,remaining binding,100%
CC(C)(O)[C@H]1CC[C@H](Nc2ccc3ncc(-c4cccc(C(F)(F)F)c4)n3n2)CC1,"enzyme activity, inhibitor",1 µM,remaining activity,94.5%
Cn1c2c(c3ccc(Cl)c(Cl)c31)C(C#N)C1(CCCCC1)NC2=O (racemic),"thermal stability, DSF",10 µM,ΔTm,0.2 °C
O=C(O)c1cc(-c2ccc(C3CCNCC3)cc2)c2ccc(-c3ccc(C(F)(F)F)cc3)cc2c1,"cell-free assay, competition with immobilised ligand",1 µM,remaining binding,100%
CN1CC(Oc2cnc(C#N)cc2-c2ccn3nc(NC(=O)C4CC4)cc3c2)C1,"enzyme activity, inhibitor",1 µM,inhibition,6%
N#CC1(c2ccccn2)CCN(Cc2cc(C(=O)N3CCCC3)c(=O)n3ccccc23)CC1,"cell-free assay, competition with immobilised ligand",1 µM,remaining binding,84%
Cc1ccc(NC(=O)c2ccc(C)c(C(F)(F)F)c2)cc1C#Cc1nn(C2CCC(O)CC2)c2ncnc(N)c12 (stereo not shown),cell-free assay,10 µM,remaining signal,107%
Cn1c2c(c3ccc(Cl)c(Cl)c31)C(C#N)C1(CCCC1)NC2=O (stereo not shown),"thermal stability, DSF",10 µM,ΔTm,0 °C
COc1cc(-c2cc(-c3ccc(N4CCNCC4)cc3)cnc2C)cc(OC)c1OC,"enzyme activity, inhibitor",0.1 µM,inhibition,2%
CN(C)CC#Cc1ccc(OCCCc2sc(N3CCc4cccc(C(=O)Nc5nc6ccccc6s5)c4C3)nc2C(=O)O)c(F)c1,"cell-free assay, competition with immobilised ligand",1 µM,remaining binding,100%
Cc1sc(C(=O)NC2COC2)cc1-n1cc(NC(=O)Nc2c(F)cccc2Cl)cn1,"enzyme activity, inhibitor",10 µM,remaining activity,114%
CCOCCn1cc(C(=O)Nc2ccc(-n3nc(-c4cccnc4)cc3C(F)(F)F)cn2)ccc1=O,"cell-free assay, competition with immobilised ligand",1 µM,remaining binding,100%
Cn1c2c(Cl)c(Cl)ccc2c2cc[nH]c(=O)c21,"thermal stability, DSF",10 µM,ΔTm,-0.2 °C
